Screening data (PubChem BioAssay)
PAD4 FP inh – inhibitors of human PAD4. recombinant PAD4, RCA probe fluorescence polarization. inhibition, % at 6.36 µM. hit rate 0.41% among 330,000;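 active = percent inhibition above a cutoff equal to the mean of all tested compounds plus 3 SD, cut at about 15% in these data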
eLon inh – inhibits E. coli Lon protease; purified E. coli Lon protease, fluorescence polarization; inhibition, % at 7.94 µM; hit rate 0.42% among 360,000; in the data active = inhibition above about 13%, passing the limit was not always enough
TDP2 absorb – blocks human TDP2 phosphodiesterase activity; inhibition, % at 12.8 µM; hit rate 0.34% among 370,000; O95551; recombinant TDP2, T5PNP hydrolysis, p-nitrophenol absorbance 415 nm;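 active = inhibition above the mean of all tested compounds plus 3 SD, set per campaign, cut at about 25% in these data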
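Material: recombinant human TDP2; quantity: TDP2 enzyme at 120 nM final; medium: Tris-HCl pH 7.5 with MgCl2; compound: single concentration, 12.8 µM nominal, with 1% DMSO; incubation: 2 h enzyme incubation at 37 °C; signal: epi absorbance; measure: percent inhibition; benchmarks: high control without enzyme, low control DMSO plus TDP2; repeats: singlicate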
GSTO1 inh – counter-screen for RBBP9 inhibitors: inhibitors of human GSTO1; AID 1974; hit rate 1.1% among 300,000; P78417; inhibition, % at 5.96 µM; recombinant GSTO1, activity-based probe fluorescence polarization;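 active = inhibition above the campaign mean inhibition plus 3 SD, cut at about 35% in these data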
Target sequence (P78417 whole entry, looked up): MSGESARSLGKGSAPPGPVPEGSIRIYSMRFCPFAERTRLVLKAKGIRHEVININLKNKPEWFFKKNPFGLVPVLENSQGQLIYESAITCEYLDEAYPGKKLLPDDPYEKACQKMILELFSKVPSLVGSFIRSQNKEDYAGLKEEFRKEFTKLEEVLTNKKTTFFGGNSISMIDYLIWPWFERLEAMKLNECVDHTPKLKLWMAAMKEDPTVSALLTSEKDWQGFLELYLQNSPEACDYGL
PRMT1 inh – inhibitors of human PRMT1; hit rate 1.3% among 370,000; Q99873; inhibition, % at 2.79 µM; AID 652257; recombinant PRMT1, activity-based probe fluorescence polarization;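 active = inhibition above about 21% made by adding two undisclosed values, limit read from the data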
Target sequence (Q99873 whole entry, looked up): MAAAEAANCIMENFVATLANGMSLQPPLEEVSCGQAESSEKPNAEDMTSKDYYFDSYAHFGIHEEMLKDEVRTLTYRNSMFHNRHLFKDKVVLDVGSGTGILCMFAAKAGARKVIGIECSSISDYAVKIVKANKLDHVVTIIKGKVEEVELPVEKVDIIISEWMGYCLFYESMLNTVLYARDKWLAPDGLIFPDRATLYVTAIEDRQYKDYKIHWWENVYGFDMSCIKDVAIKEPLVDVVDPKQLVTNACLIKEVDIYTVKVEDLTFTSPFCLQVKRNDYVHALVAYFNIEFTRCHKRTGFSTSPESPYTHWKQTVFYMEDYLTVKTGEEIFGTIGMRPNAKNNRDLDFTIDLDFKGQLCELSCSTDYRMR
Numbers stand for hits; . = inactive; / = no result given. The list is not random: actives were taken first. Their share in the collection is about 2.5%.

SMILES | PAD4 FP inh | eLon inh | TDP2 absorb | GSTO1 inh | PRMT1 inh
Cc1ccc(-c2nn(-c3ccccc3)cc2CO)o1 | . | . | . | . | 25
CN(C)N=C1c2cc(S(=O)(=O)N3CCOCC3)ccc2-c2ccc(S(=O)(=O)N3CCOCC3)cc21 | . | . | . | . | .
CCOc1ccc2[nH]c(=O)c(CN(Cc3ccco3)C(=O)c3cccc(F)c3)cc2c1 | . | . | / | . | /
CCOc1ccc(N=CC2=C(O)CC(c3ccco3)CC2=O)cc1 (stereo unspecified) | . | . | . | . | .
O=C(C1CCCO1)N1CCN(Cc2c(O)ccc3ccccc23)CC1 (stereo unspecified) | . | . | . | . | 23
Cc1c(Cl)cccc1NC(=O)CC1Sc2ccccc2NC1=O (stereo unspecified) | . | . | . | . | .
Cc1ccc(-c2cc(C(=O)N3CCN(C(=O)c4ccco4)CC3)[nH]n2)c(C)c1 | . | . | . | . | .
COc1cccc(/C=N/Nc2ncnc3c2[nH]c2ccc(C)cc23)c1OC | . | . | . | 37 | .
Cc1cc2ccccn2c1C(=O)c1ccc([N+](=O)[O-])o1 | . | . | . | 86 | .
N#CC1=C(S)N(c2ccccc2)C(c2ccc(-c3ccc(Cl)c(Cl)c3)o2)NC1=O (stereo unspecified) | . | . | 26 | . | .
C=CCN1C(=O)[C@H](CC(=O)NCC23CC4CC(CC(C4)C2)C3)[C@@]2(C(=O)OCC)CCCC=C12 | / | / | . | / | .
COc1ccc(C(=O)N/C(=C/c2ccco2)C(=O)NCc2ccco2)cc1 | . | . | . | . | 25
O=C(Nc1cccc(S(=O)(=O)N2CCCCC2)c1)C1CC(=O)N(c2ccc3c(c2)OCCO3)C1 (stereo unspecified) | . | . | . | . | .
CCOC(=O)[C@]12CCCCC/C=C\1N(CCc1ccc(Cl)cc1)C(=O)[C@H]2CC(=O)NCc1cccc(C(F)(F)F)c1 | / | / | . | / | .
COC(=O)CCC(=O)N1C2=NC3=C(C(=O)N(Cc4ccc5c(c4)OCO5)C3=O)C3N(C)c4ccccc4[C@]23C[C@H]1CO (stereo partly specified) | / | / | . | / | .
CCOc1ccc(C=Nn2c(-c3ccc(F)cc3)n[nH]c2=S)cc1 | / | / | . | / | 23
CCOC(=O)C1=C(COC(=O)CCc2ccc(F)cc2)NC(=O)NC1C (stereo unspecified) | . | . | . | / | .
N#CCC(N)=C(C#N)C#N | . | . | . | 79 | .
COc1ccc(OCC(C)CN2CCC(C(O)(c3ccccc3)c3ccccc3)CC2)cc1 (stereo unspecified) | / | / | . | / | .
Cc1ccc(NNC(=O)Nc2ccc(Cl)cc2)nn1 | . | . | . | . | 24
CCN(C)C1CN(Cc2cn(CCCOC)nn2)S(=O)(=O)C1 (stereo unspecified) | / | . | . | / | .
O=C(CN1C(=O)c2ccccc2S1(=O)=O)c1ccc(O)c(O)c1 | . | . | . | . | .
CCOC(=O)c1c(C)[nH]c(C)c1C(=O)COC(=O)c1ccc(OC)c(OC)c1 | . | . | . | 35 | .
COc1ccc(S[C@]2(C(=O)N3CCCC3)CC(=O)N(C(=O)Nc3ccc(C)c(Cl)c3)[C@@H]2c2ccc(OC)cc2)cc1 | / | / | . | / | .
N#CCC[C@H]1CC[C@]2(CCCN(C(=O)c3ccccc3)C2)O1 | / | / | . | / | .
SMILES | PAD4 FP inh | eLon inh | TDP2 absorb | GSTO1 inh | PRMT1 inh
CCOc1ccc(N2C(=O)CS/C2=C(\C(Cl)=C(Cl)Cl)[N+](=O)[O-])cc1 | . | . | / | 51 | /
N#CC1=C(N)Oc2cc(N)ccc2C1c1ccc(F)cc1F (stereo unspecified) | . | . | . | . | 24
Nc1nc2c(s1)CCCCCCCCCC2 | . | . | . | . | .
O=C(O)c1cccc(-n2cccc2/C=C2/NC(=O)N(c3ccc(Cl)cc3)C2=O)c1 | / | . | . | / | 32.1
Cc1ccc(N2C(=O)CC(NCC3CCCO3)C2=O)cc1 (stereo unspecified) | . | . | . | . | 45
C/C=C/C=C\C(=O)Nc1cccc(C2=NOC3(C2)C[C@@H](C(N)=O)N(C(=O)c2cc([N+](=O)[O-])cc([N+](=O)[O-])c2)C3)c1 (stereo partly specified) | . | . | . | . | 23
CCCCn1c(NC(=O)c2ccc(F)cc2)c(C#N)c2nc3ccccc3nc21 | 70 | / | / | 67 | /
O=C(O)/C=C\C(=O)Nc1ccccc1C(=O)N1CCN(c2ccc(Cl)cc2)CC1 | . | . | . | . | 23.9
Cc1ccc(/C=C/C(=O)NCc2ccccn2)o1 | . | . | . | . | 21
O=C(CCSCc1ccccc1Cl)NCc1ccco1 | . | . | . | . | .
O=C(CCN1C(=O)/C(=C/c2ccccc2)SC1=S)NNC(=O)c1cccnc1 | . | . | . | . | .
S=c1[nH]nc(COc2ccccc2)n1/N=C/c1ccc(Cl)c(Cl)c1 | . | . | . | . | .
Oc1c(Br)cc(Br)cc1/C=N/Nc1ccc(Cl)nn1 | . | . | . | . | .
O=C(Nc1ccc(Cl)c(Cl)c1)c1ccc(Cl)c(Cl)c1 | . | . | . | . | .
O=C(CCl)c1ccc2c(c1)CCN2C(=O)C1CC1 | . | / | / | 57 | /
C=CCn1c(SCC(=O)NCCOC)nc2scc(-c3ccco3)c2c1=O | . | . | . | . | 47
CCc1ccc(CCNC(=O)OC2CC3CC2[C@H]2CCCCN2[C@H]3C)cc1 (stereo partly specified) | / | / | . | / | .
Cn1c(=O)oc2cc(S(=O)(=O)NC3CCN(Cc4ccccc4)CC3)ccc21 | . | . | . | 37.1 | .
COc1cc(NC(=O)OCc2ccccc2)c2ncccc2c1 | / | . | . | / | .
Cc1ccc(-c2[nH]nc3c2C(c2ccoc2)C(C#N)=C(N)O3)cc1C (stereo unspecified) | . | . | / | 44.2 | /
O=C1CCCC2=C1C(c1ccc(O)c(O)c1)c1c(ccc3ncccc13)N2 (stereo unspecified) | . | . | . | 75 | 21
O=C(C(=O)N1CCC(CNS(=O)(=O)c2ccc(C(F)(F)F)cc2)CC1)c1cc2ccccc2o1 | / | / | . | / | .
O=C1C2=C(c3ccccc31)[N+](=O)C1CCCCC1N2[O-] (stereo unspecified) | . | . | 25 | . | .
CCc1nc2sc3ccccc3c(=O)c2c(=O)n1Cc1ccco1 | . | . | . | . | 21
COC(=O)[C@H](C(C)C)N1CCc2nnn(Cc3ccc(C)cc3)c2-c2cc(F)ccc2S1(=O)=O | / | / | . | / | .
SMILES | PAD4 FP inh | eLon inh | TDP2 absorb | GSTO1 inh | PRMT1 inh
COc1ccc(C2c3sc(=O)[nH]c3SCC2C(N)=O)cc1 (stereo unspecified) | . | . | . | . | .
COc1ccc(C(=O)CCN2CCCC(C)C2)cc1 (stereo unspecified) | . | . | . | . | 25
NC(c1csc(Nc2cc(NCCCO)ncn2)n1)c1ccccc1Cl (stereo unspecified) | / | . | . | / | .
Oc1ccc(/C=N/Nc2cc(N3CCOCC3)nc(N3CCOCC3)n2)cc1O | . | . | . | 54.1 | .
C=CCN1C[C@@H](COCc2ccccc2)Oc2cc(F)ccc2S1(=O)=O | / | / | . | / | .
O=C1c2cccc3c([N+](=O)[O-])ccc(c23)C(=O)N1CCc1ccccn1 | . | . | . | . | .
CN1CC=C2C(C#N)=C(N)C(C#N)(C#N)C(CCc3ccccc3)C2C1 (stereo unspecified) | . | 33.4 | / | . | /
Cc1ccc(-c2nc3c(c(=O)c4ccccc4n3C)c(=O)n2Cc2ccco2)cc1 | . | . | . | . | 22
O=c1c2cc3cccnc3nc2ncn1Cc1cccs1 | / | / | . | / | .
O=S(=O)(/N=C(/Nc1ccccc1F)c1ccccc1)c1ccccc1 | . | . | . | . | .
